Here are results for 7 compounds from paper PMC6437812 (ChemistryOpen, 2019).

The test system of one assay is HER2. Description: Western blot of Hsp90 client protein HER2 in SK-BR-3 cells. Type of assay: cell-based, human. The conditions noted are these: 20 μM, 12 h. A digest of the protocol: (§1)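 SK‐BR‐3 cells (DMEM, 10 % FBS) were exposed to test compound at 20 μM for 12 h, washed in ice-cold PBS and lysed in SDS sample buffer. Equal lysate amounts went through SDS‐PAGE and PVDF transfer, with blocking in 5 % milk/TBST pH 7.6. Primary antibodies were applied overnight at 4 °C and secondary antibodies 2 h at room temperature. Detection was by ECL.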
Background: In western blotting, separated proteins are transferred to a membrane and probed.

The subject of assay [1] is breast cancer SK-BR-3 cell line. Description: SRB anti-proliferative assay, SK-BR-3. Format: cell-based. Conditions: Homo sapiens, SK-BR-3, 120 h, read-out: SK-BR-3 (IC50±SD, μM) for 120 h. A digest of the protocol: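 Cells from ATCC, grown in DMEM with 10 % FBS at 37 °C and 5 % CO2. Seeded in 96-well plates overnight, then exposed to increasing concentrations in triplicate for 72 h, or for a prolonged 120 h. Growth was read by sulforhodamine B staining at OD 510 nm. IC50 came from curve fitting.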

Assay [2] has as its system A549 and SK-BR-3 cell lines. Description: Autophagy observed under the microscope. Format: cell-based, human. The conditions noted are these: 10 μM.
Assay [3] addresses recombinant human full-length Hsp90α (Homo sapiens, UniProt P07900). Put plainly: FP assay, competition with FITC-GM. Type of assay: binding.
For the next assay, the system named is Hsp72. Put plainly: Western blot of Hsp72. Format: cell-based, human. Conditions: SK-BR-3 cells, 20 μM, 12 h. The gist of the method: as §1

As for `NNc1nc(NCc2ccccc2)nc(Nc2ccc(Br)cc2)n1` [Compound A22], the “expression of HER2” value with HER2 is “obviously reduced”.

As a reminder, the IC50 is the concentration at which inhibition is half-maximal. Regarding `Cc1cc(C)n(-c2nc(NN=Cc3c[nH]c4ccccc34)nc(Nc3ccc(Br)cc3)n2)n1` [Compound A1, 4‐(2‐((1H‐indol‐3‐yl)methylene)hydrazinyl)‐N‐(4‐bromophenyl)‐6‐(3,5‐dimethyl‐1H‐pyrazol‐1‐yl)‐1,3,5‐triazin‐2‐amine], the half-inhibitory concentration (IC50) in assay [1] is 10.8 ± 1.3 µM. Besides, the “expression of HER2” value in the assay with HER2 is “obviously reduced”. Also, the induction of autophagy result in assay [2] is reported as “little autophagy was induced”. Besides, in assay [3], the “competition with FITC-GM for binding to Hsp90α” value was “failed to compete”.

In the case of `Brc1ccc(Nc2nc(NCc3ccccc3)nc(NCc3ccccc3)n2)cc1` [Compound A25], in the assay on HER2, the “expression of HER2” value was “obviously reduced”.

`CCCNc1nc(NCCC)nc(Nc2ccc(Br)cc2)n1` [Compound A24]: the “expression of HER2” value with HER2 was “obviously reduced”.

Consider `COC1=C2C[C@@H](C)C[C@H](OC)[C@H](O)[C@@H](C)/C=C(\C)[C@H](OC(N)=O)[C@@H](OC)/C=C\C=C(/C)C(=O)NC(=CC1=O)C2=O` [GM, geldanamycin], for which, in the assay on Hsp72, the “induction of Hsp72” value is reported as “induced”.

Turning to `NNc1nc(Nc2ccccc2)nc(Nc2ccc(Br)cc2)n1` [Compound A20], in the assay on HER2, the “expression of HER2” value was “obviously reduced”.

For `Brc1ccc(Nc2nc(N/N=C\c3c[nH]c4ccccc34)nc(Nc3ccccc3)n2)cc1` [Compound A16], the “expression of HER2” value with HER2 is on record as “obviously reduced”.
